Hits are enriched below; roughly 1.4% of the tested compounds scored in any of these assays.
FXIa inh – factor XIa (human) inhibition | purified FXIa, Boc-Glu-Ala-Arg-AMC fluorogenic substrate | P03951 | 0.14% of 220,000 active | inhibition, % at 5 µM;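 active = inhibition of at least 40%; inactive = inhibition below 40%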;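 note: fluorescence of freed AMC excited at 355 nm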
Target sequence (P03951 19-387 limits assumed): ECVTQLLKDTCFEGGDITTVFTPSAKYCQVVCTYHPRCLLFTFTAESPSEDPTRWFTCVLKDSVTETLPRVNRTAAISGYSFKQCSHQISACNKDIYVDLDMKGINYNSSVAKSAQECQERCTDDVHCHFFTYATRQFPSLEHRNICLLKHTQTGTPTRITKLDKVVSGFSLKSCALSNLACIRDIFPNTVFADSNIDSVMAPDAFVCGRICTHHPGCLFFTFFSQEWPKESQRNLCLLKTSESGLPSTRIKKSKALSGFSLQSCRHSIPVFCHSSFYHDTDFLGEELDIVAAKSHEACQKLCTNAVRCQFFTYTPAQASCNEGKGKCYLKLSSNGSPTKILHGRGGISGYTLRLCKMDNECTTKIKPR
Target sequence (P03951 388-625 limits assumed): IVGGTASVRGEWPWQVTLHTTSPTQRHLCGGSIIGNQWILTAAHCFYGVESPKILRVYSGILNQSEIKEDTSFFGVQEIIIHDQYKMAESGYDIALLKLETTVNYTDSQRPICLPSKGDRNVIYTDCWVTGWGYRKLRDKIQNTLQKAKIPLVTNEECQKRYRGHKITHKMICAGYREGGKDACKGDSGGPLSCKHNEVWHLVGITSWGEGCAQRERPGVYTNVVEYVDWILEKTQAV
Thrombin inh – blocks human thrombin protease activity. P00734. alpha-thrombin, Boc-VPR-AMC fluorogenic substrate cleavage. inhibition, % at 5 µM. 0.26% of 220,000 active. AID 1046;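 active = inhibition at or above 40%; inactive = inhibition below 40%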
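Material: human alpha-thrombin protein; Also added: Boc-VPR-AMC substrate, 15 µM final; Timing: enzyme reaction carried out at room temperature; Signal: fluorescence, ex 355 nm, em 460 nm; Measure: % inhibition of thrombin; Controls: enzyme without compound as high, wells lacking enzyme as low.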
Rce1 inhib – yeast Ras-converting enzyme inhibition; Q03530; yeast membranes, quenched prenylated peptide cleavage fluorescence; calls only; 0.27% of 290,000 active;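 active = fall in fluorescence gain of 50% or more versus controls, with final raw signal at or below 3038400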
CTSL1 counter – blocks F. hepatica cathepsin L1 in PFM18AAP counter-screen. AID 1906. recombinant F. hepatica cathepsin L1, Z-Leu-Arg-MCA fluorescence. inhibition, % at 5.96 µM. 0.49% of 300,000 active;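 active = inhibition above the mean of all tested compounds plus 3 SD, set per screening campaign, cut at about 17% in these data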
KLK5 inh – inhibitors of human kallikrein 5; Q9Y337; recombinant hK5, fluorogenic AMC substrate cleavage; inhibition, % at 5 µM; 0.59% of 210,000 active;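 active = inhibition of 40% or more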
FXIIa inh – blocks human coagulation factor XIIa protease activity. P00748. purified FXIIa, Boc-QGR-AMC fluorogenic substrate, 2 h. inhibition, % at 5 µM. 0.3% of 220,000 active. AID 800; in the data active = inhibition above about 40%
Each line names hits and unclear results; the compound was inactive in the other large screens.

CC(C)c1ccc(OCC(=O)Nc2ccc(S(=O)(=O)Nc3ccccn3)cc2)cc1	none (no result: FXIa inh, Thrombin inh, KLK5 inh, FXIIa inh)
O=S(=O)(c1ccc(S(=O)(=O)N2CCCC2)cc1)N1CCCCCC1	FXIIa inh 44
O=C(CSc1nc2nc[nH]c2c(=O)[nH]1)NC1CCCCC1	Thrombin inh 46
Cc1cc(OCC(=O)N2CCN(c3ccccn3)CC2)cc(C)c1Br	none (no result: FXIa inh, Thrombin inh, KLK5 inh, FXIIa inh)
CCc1nc(Nc2ccccc2)c2oc3ccccc3c2n1	none
Cc1cccc(CN2CCN(C(C)C(=O)NC(C)c3ccccc3)CC2)c1 (stereo unspecified)	none (no result: FXIa inh, Thrombin inh, KLK5 inh, FXIIa inh)
Cc1c(NC(=O)CSCc2ccc(Cl)cc2Cl)cccc1C(=O)O	CTSL1 counter 19 (no result: FXIa inh, Thrombin inh, KLK5 inh, FXIIa inh)
CN(C)CCCN(C(=O)c1cc(-c2cccs2)nc2ccccc12)c1nc2ccc(F)cc2s1	Rce1 inhib active (no result: FXIa inh, Thrombin inh, KLK5 inh, FXIIa inh)
CCOC(=O)C1CCN(C(=O)CN2C(=O)CSc3ccc(S(=O)(=O)N4CCOCC4)cc32)CC1	none (no result: FXIa inh, Thrombin inh, KLK5 inh, FXIIa inh)
O=C(CC1CCCCC1)NCc1ccccc1Cl	none (no result: FXIa inh, Thrombin inh, KLK5 inh, FXIIa inh)
COc1ccccc1CN1CCNC(=O)C1CC(=O)N(C)Cc1cnccn1 (stereo unspecified)	KLK5 inh 42, FXIIa inh 49 (no result: CTSL1 counter)
S=C(NCCCN1CCOCC1)Nc1ccc(Cl)cc1	none
Nc1ncnc2nc(SCCN3CCCCC3)[nH]c12	Thrombin inh 76.2
CC1CCN(S(=O)(=O)c2ccc3c4c2CC(=O)N4CC(C)S3)CC1 (stereo unspecified)	CTSL1 counter 31.3 (no result: FXIa inh, Thrombin inh, KLK5 inh, FXIIa inh)
COCc1c(C(=O)OCc2nc(N)nc(Nc3ccccc3C)n2)oc2ccccc12	CTSL1 counter 17, FXIIa inh 51
CC(=O)Oc1oc(-c2ccccc2)nc1C=Nc1ccc(N(C)C)cc1	CTSL1 counter 18 (no result: Rce1 inhib)
CS(=O)(=O)c1ccc(C(=O)OCC(=O)N(CCc2ccccc2)Cc2ccccc2)cc1	Rce1 inhib active (no result: FXIa inh, Thrombin inh, KLK5 inh, FXIIa inh)
COc1ccc(OCC(=O)Nc2ccc(NC(=O)c3cccs3)c(OC)c2)cc1	none
COC(=O)c1ccccc1NC(=O)C1CC(=O)N(C2CCCCC2)C1 (stereo unspecified)	KLK5 inh 64
CCC(CC)c1nnc(NC(=O)CCN2C(=O)c3ccccc3C2=O)s1	KLK5 inh 53
CC(C)(C)c1ccc(C(=O)NC(=S)NCc2ccco2)cc1	none (no result: FXIa inh, Thrombin inh, KLK5 inh, FXIIa inh)
CS(=O)(=O)c1ccc(C(=O)OCC(=O)NC(=O)Cc2ccccc2)cc1	none (no result: FXIa inh, Thrombin inh, KLK5 inh, FXIIa inh)
Cc1csc(SCC(=O)NCc2ccccc2Cl)n1	Thrombin inh 48
O=C(Nc1cccc(-n2cnnn2)c1)c1cccs1	none (no result: FXIa inh, Thrombin inh, KLK5 inh, FXIIa inh)
CS(=O)(=O)c1ccc(-c2nn[nH]n2)cc1	none
CCOc1ccc(N(CC(=O)Nc2cc(C)ccc2C)S(=O)(=O)c2c(C)[nH]c(=O)[nH]c2=O)cc1	FXIIa inh 100
COc1ccccc1CN1CC(C(=O)NCc2ncccc2C)CCC1=O (stereo unspecified)	none (no result: FXIa inh, Thrombin inh, KLK5 inh, FXIIa inh)
COc1ccc(/C=N/NC(=O)c2sc3nc(C)cc(C)c3c2N)cc1	Thrombin inh 41.6, KLK5 inh 48.0, FXIIa inh 87.3
Cc1cc(C)nc(N/N=C/c2cc(C)n(CC(F)(F)F)c2C)n1	none
O=C(COc1ccccc1)Nc1cccc(-c2nn[nH]n2)c1	none (no result: FXIa inh, Thrombin inh, KLK5 inh, FXIIa inh)
Cc1c(NC(=O)CSC(=S)N2CCCC2)c(=O)n(-c2ccccc2)n1C	none (no result: FXIa inh, Thrombin inh, KLK5 inh, FXIIa inh)
Oc1ccc(N=Cc2ccc(OCc3ccccc3)cc2)cc1	CTSL1 counter 45
COc1cccc(OC)c1-c1nn2c(-c3ccco3)nnc2s1	KLK5 inh 45, FXIIa inh 45
CN(Cc1ccccc1)c1nc2c(c(=O)[nH]c(=O)n2C)n1CCCSc1ncccn1	FXIa inh 42, FXIIa inh 52
O=C1CC(c2ccccc2)n2nc(NS(=O)(=O)c3ccccc3)nc2N1 (stereo unspecified)	none
CN(C)CCCN(C(=O)CCc1ccccc1)c1nc2ccc(F)cc2s1	none
COc1ccc(NC(=O)N2CCN(CCC#N)CC2)cc1	CTSL1 counter 17
COc1cccc(/C=C/C(=O)OCC(=O)Nc2ccc(Cl)c(S(=O)(=O)N(C)C)c2)c1OC	Rce1 inhib active
COCCCNc1nc2c(-c3cccc(C)c3)nnn2c2ccccc12	CTSL1 counter 18
CCc1nnc(NC(=O)CSc2nc3c(cc2C#N)CCCC3)s1	KLK5 inh 49
Cc1nnc(NC(=O)Oc2ccccc2)s1	none
